Screens as filed in PubChem BioAssay.
A selection: hits, their analogues and other compounds. The true share with any hit is near 0.63%.
IDE cell activ: IDE (human) activation, cell-based | activation, % at 5.96 µM | AID 493087 | P14735 | 340,000 tested, 0.073% active | HEK cells, FAbeta-B cleavage, fluorescence polarization; 0% vehicle, 100% cell-free pure enzyme wells;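 active = activation above the mean of all tested compounds plus 3 SD, set per screening campaign, cut at about 17% in these data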
TRPML3 agonist: activates the human TRPML3 channel; activation, % at 3 µM; HEK293 TRPML3-YFP, Fluo-8 calcium fluorescence; 100% = the carbachol control signal; Q8TDD5; 220,000 tested, 0.29% active;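 active = activation above its plate's cutoff, the mean activation of the plate's test wells plus 3 SD, cut at about 12% in these data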;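 also: 0% = DMSO only wells and 100% = carbachol wells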
Target sequence (Q8TDD5 whole entry, looked up): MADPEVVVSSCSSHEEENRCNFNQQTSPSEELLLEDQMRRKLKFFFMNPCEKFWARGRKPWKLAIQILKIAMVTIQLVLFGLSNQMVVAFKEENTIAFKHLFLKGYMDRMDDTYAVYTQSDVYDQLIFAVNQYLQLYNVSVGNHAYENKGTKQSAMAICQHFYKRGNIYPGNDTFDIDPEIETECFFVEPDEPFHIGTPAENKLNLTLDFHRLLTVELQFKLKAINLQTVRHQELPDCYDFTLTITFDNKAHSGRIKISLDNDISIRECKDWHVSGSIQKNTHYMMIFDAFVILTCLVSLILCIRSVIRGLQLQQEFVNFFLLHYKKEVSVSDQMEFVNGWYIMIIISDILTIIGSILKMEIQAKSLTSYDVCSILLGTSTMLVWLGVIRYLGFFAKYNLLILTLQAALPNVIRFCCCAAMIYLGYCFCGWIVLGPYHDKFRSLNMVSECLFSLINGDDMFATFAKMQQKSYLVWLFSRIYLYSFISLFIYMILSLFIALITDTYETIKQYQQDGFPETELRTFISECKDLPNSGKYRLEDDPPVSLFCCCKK
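system = HEK293 cells stably carrying human TRPML3-YFP | doses = one concentration, 3 µM nominal, 0.3% DMSO | timing = dye loading 1 h 37 °C then 30 min ambient, 125 s read | detection = Fluo-8 calcium dye fluorescence, ex 470-495, em 515-575 nm | benchmarks = high control carbachol 87 µM, low control DMSO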
IDE inh: cellular human IDE inhibition; P14735; HEK cells, FAbetaB cleavage, fluorescence polarization; inhibition, % at 5.59 µM; 320,000 tested, 0.41% active;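 active = percent inhibition above the average of all tested compounds plus 3 SD, set per screening campaign, cut at about 16% in these data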;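 also: IDE supplied by intact live HEK cells; FP after avidin binding of uncleaved biotin substrate so inhibition keeps polarization high; 0% = DMSO wells and 100% = 60 µM reference IDE inhibitor Ii1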
TRPN1 ag: zebrafish TRPN1 (NompC) channel agonism. HEK293 zebrafish TRPN1-YFP, Fluo-8 calcium fluorescence; 100% = response to 87 µM carbachol. activation, % at 3 µM. 220,000 tested, 0.18% active;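 active = activation above its plate's cutoff, the mean activation of test wells on that plate plus 3 SD, cut at about 19% in these data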;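 also: 0% = DMSO alone and 100% = 87 µM carbachol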
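Material: zebrafish TRPN1-YFP in HEK293 cells. Doses: one dose of 3 µM, 0.3% DMSO. Incubation: dye 1 h 37 °C plus 30 min RT. Measured by: intracellular calcium fluorescence with Fluo-8.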
IDE inh confirm: confirmation of human insulin-degrading enzyme inhibitors in cells | AID 435028 | HEK cells, FAbetaB cleavage, fluorescence polarization | 1,200 tested, 51% active | inhibition, % at 5.59 µM | shares compounds with IDE inh;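 active = mean inhibition across triplicate wells above the cutoff set by the earlier primary insulin-degrading enzyme screen, cut at about 16% in these data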;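 also: 0% = DMSO wells and 100% = 60 µM reference IDE inhibitor Ii1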
HEK cytotox: HEK cell cytotoxicity, counter-screen for IDE inhibitors; shares compounds with IDE inh; HEK293 cytotoxicity, ATP luminescence; inhibition, % at 5.59 µM; 1,200 tested, 28% active; AID 449730; in the data active = inhibition above about 22%;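 also: 0% = vehicle wells and 100% = reference cytotoxic drug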
An asterisk follows results filed as active; · = not tested or not shown; ! = not confirmed by another sample.

SMILES | IDE cell activ | TRPML3 agonist | IDE inh | TRPN1 ag | IDE inh confirm | HEK cytotox
Cc1cc2nc(-c3ccc(SCc4ccc(C#N)cc4)nc3)[nH]c2cc1C | -10 | 0 | 17* | 0 | 4 | 20
O=C1CN(c2nc3ccccc3n3cnnc23)CC(=O)N1CCc1ccccc1 | 9 | 0 | -1 | 1 | · | ·
COc1ccc(OC)c(NC(=O)C2CCN(c3cc(-c4ccccc4)nc4ncnn34)CC2)c1 | -7 | 0 | 3 | -1 | · | ·
CCc1nnc(SCC(=O)Nc2nc(C)c(C(=O)N(C)C)s2)n1CC | -2 | · | 8 | · | · | ·
COc1ccc(-c2cc(-c3ccc(OC)c(OC)c3)n[nH]2)c(O)c1 | -4 | 0 | 17* | -1 | 8 | 14
O=C(COC(=O)Cc1c(Cl)cccc1Cl)Nc1ccc2[nH]c(=O)[nH]c2c1 | 3 | · | 4 | · | · | ·
O=S(=O)(c1ccc(Cl)cc1)N1CCN(S(=O)(=O)N2CCCCCC2)CC1 | -3 | 1 | 1 | 1 | · | ·
O=S(=O)(/C=C/c1ccccc1)c1ccccc1 | 5 | 0 | 0 | -2 | · | ·
COc1cc(C=NCC2OCCc3ccccc32)cc(OC)c1 (configuration not stated) | 0 | 0 | -1 | 0 | · | ·
O=c1[nH]c2cc(Br)cnc2nc1/C=C(\O)c1ccc(F)cc1 | -50 | 2 | 26* | 1 | 65* | 13
CCN1C(=O)/C(=C\C=C\c2ccccc2[N+](=O)[O-])SC1=S | 4 | 1 | · | 1 | · | ·
CCCCn1c(SCC(=O)NNC(=O)c2ccccc2)n[nH]c1=O | 5 | · | 5 | · | · | ·
COc1cc(C(=O)NNC(=S)Nc2ccc(S(N)(=O)=O)cc2)cc(OC)c1OC | -8 | -1 | -3 | 2 | · | ·
COc1ccc(-c2csc(NC(=O)c3cc(C)oc3C)n2)cc1OC | -12 | · | 17* | · | 13 | 21
CCOC(=O)/C(=C\C=C1/Sc2cc(OCC)c(OCC)cc2N1CC)C(C)=O | -149 | 46* | 128* | 74* | 41* | 35*
O=c1c2cc(F)ccc2sn1-c1ccc(F)cc1 | -22 | · | 35* | · | 18* | 42*
C=CCC(CC(O)COCCC)C(=O)NNC(=S)Nc1ccccc1 (configuration not stated) | 4 | -1 | -5 | 0 | · | ·
O=c1c2[nH]c3ccccc3c2ncn1CCCn1ccnc1 | -3 | 1 | 3 | 0 | · | ·
Cc1cc(C(=O)Cn2cnc3ccccc3c2=O)c(C)n1C1CC1 | 15 | · | 4 | · | · | ·
CCn1c(C)cc(/C=C2/SC(=S)N(CC(=O)O)C2=O)c1C | -34 | 2 | 40* | 3 | 36* | 5
CCc1ccc(OCC(=O)O/N=C(\N)c2cccnc2)cc1 | · | 0 | 17* | 0 | 3 | 11
CCC(C)C(=O)Nc1ccc(OC)cc1[N+](=O)[O-] (configuration not stated) | -6 | 0 | 4 | -2 | · | ·
O=C1/C(=C/c2ccc(O)c(O)c2)Oc2cc(O)ccc21 | -47 | · | 34* | · | 75* | 11
CCCCCN(C(=O)CCC(=O)OCC(=O)c1ccc(CCC)cc1)c1c(N)n(CCCC)c(=O)[nH]c1=O | -19 | · | 24* | · | 21* | 8
S=c1nccc(-c2cccs2)[nH]1 | -16 | -1 | 20* | 1 | 4 | 12
SMILES | IDE cell activ | TRPML3 agonist | IDE inh | TRPN1 ag | IDE inh confirm | HEK cytotox
O=C(CCC1N=C2c3ccccc3N=C(SCc3ccccc3Cl)N2C1=O)NCc1ccco1 (configuration not stated) | 0 | 1 | 21* | 0 | 2 | 19
O=C(O)c1ccc(N2CCCCCC2)c(N2C(=O)c3ccccc3C2=O)c1 | 1 | 1 | 1 | 0 | · | ·
CC1CC(C)(C)CC2(C1)NC(=O)N(CC(=O)N(Cc1ccccc1)c1ccccc1)C2=O (configuration not stated) | -2 | · | 5 | · | · | ·
COc1ccccc1NC(=O)N1CCN(c2ccc3nnc(-c4ccc(F)cc4)n3n2)CC1 | -5 | -1 | 17* | -1 | 8 | 9
COc1ccc(CN(C)CC(=O)Nc2cc(OC)c([N+](=O)[O-])cc2C)c(OC)c1 | -3 | -1 | 0 | 0 | · | ·
OC(CN1CCC(Cc2ccccc2)CC1)c1ccccc1 (configuration not stated) | 1 | · | 9 | · | · | ·
NC[C@H](Cc1ccccc1)NCCCCC1CCCCC1 | 6 | · | 4 | · | · | ·
N#C/C(=C/c1ccc(-c2ccc(S(N)(=O)=O)cc2)o1)c1nc2ccccc2s1 | -48 | 14* | 40* | 13 | 78* | 24*
CCCn1c(SC(C)C(=O)NCC2CCCO2)nc2sc(CC)cc2c1=O (configuration not stated) | 3 | · | 3 | · | · | ·
Cc1cccc(C)c1NC(=O)CCCCCC1NC(=O)NC1C (configuration not stated) | -42 | 0 | 22* | 0 | 1 | 7
CC(C(=O)NC1CCCc2ccccc21)N1C(=O)C2CCCCC2C1=O (configuration not stated) | -4 | · | 5 | · | · | ·
CCCc1cc(=O)oc2c3c(cc(OCC(=O)NCc4ccccn4)c12)OC(C)(C)CC3 | -2 | · | 4 | · | · | ·
CCOc1ccc(NC(=O)c2ccccn2)cc1 | 2 | 0 | 17* | -1 | 10 | 27*
CSc1ccc(CN(C)C(=O)COc2ccc(C(=O)c3ccccc3)cc2)cc1 | 0 | · | -1 | · | · | ·
C[C@@H]1C=C(C(=O)NCc2nc3ccccc3[nH]2)O[C@H](OCCCCO)C1 | -4 | · | 17* | · | 3 | 13
COc1ccc(C(=O)N/C(=C/c2cccs2)C(=O)NN)cc1OC | -22 | 1 | 22* | 2 | -2 | 11
COc1cc(/C=C2\Oc3cc(O)ccc3C2=O)ccc1O | -89 | · | 62* | · | 143* | 9
O=C(CSc1nnc2ccc(-c3ccc(F)cc3)nn12)N1CCOCC1 | 0 | · | 4 | · | · | ·
C/C=C(/C)C(=O)OC1CC(C)(C)C[C@H]2C3=CC[C@@H]4[C@@]5(C)CCC(O[C@@H]6O[C@@H](C(=O)O)[C@@H](O)C(O[C@@H]7OC[C@H](O)[C@@H](O)[C@@H]7O[C@@H]7OC(CO)C(O)[C@@H](O)[C@@H]7O)C6O[C@@H]6OC(CO)C(O)C(O)C6O)[C@@](C)(CO)[C@@H]5CC[C@]4(C)[C@]3(C)CC(O)[C@@]12CO (some centres not stated) | -1 | · | -4 | · | · | ·
COc1ccc(N(CC(=O)N2CCN(c3ccc(Cl)cc3)CC2)S(=O)(=O)c2c(C)n[nH]c2C)cc1 | -16 | 1 | 18* | 0 | 8 | 19
O=C(Nc1ccccc1Cl)N1CCCN(c2nc(-c3ccccc3)ns2)CC1 | -15 | 3 | 21* | 3 | 8 | 31*
COc1cc(/C=C(\C#N)c2nc3ccc(C)cc3[nH]2)c([N+](=O)[O-])cc1OC | -3 | -1 | 9 | -2 | · | ·
N#CC1=C(N)Oc2cc(O)ccc2C1c1cccnc1 (configuration not stated) | -35 | 1 | 82* | -2 | 14 | 7
COc1ccccc1NC(=O)N1CCN(c2cc(-c3ccccc3)nc3ncnn23)CC1 | -15 | 0 | 19* | 1 | 0 | 23*
CCN1/C(=C/C=C/c2oc3ccc4ccccc4c3[n+]2CC)Oc2ccc3ccccc3c21 | · | 31* | 82* | 73* | 133* | 112*
CCOc1ccc(NC(=O)c2cnccn2)cc1 | -4 | 0 | -5 | -1 | · | ·
